# Compound activity from PubChem.
# HCT116 PTEN-null – growth suppression of PTEN-null HCT116, primary screen, cell-based, CellTiter-Glo; HCT116 PTEN-null viability, 60 h; hits give low values; viability, % at 10 µM; actives 1.2% (n = 140,000); AID 827, 2007;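 active means viability at or below a set limit, 4 SD under the median of all tested compounds, cut at about 3.7% in these data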;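 further: PTEN knockout HCT116 line with beta catenin targeted HCT116 as companion control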
# TNAP act hi DEA – TNAP activators at high phosphate acceptor level, primary screen, biochemical, luminescence, uHTS. purified TNAP, CDP-star luminescence, 1 M DEA, 30 min; hits give high values; 0 = EDTA background, 1 = DMSO-only activity. activation factor at 20 µM. 200,000 tested, under 10 active;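 active means activation factor at least 2 at 20 µM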
# Target sequence (P05186 whole entry, looked up): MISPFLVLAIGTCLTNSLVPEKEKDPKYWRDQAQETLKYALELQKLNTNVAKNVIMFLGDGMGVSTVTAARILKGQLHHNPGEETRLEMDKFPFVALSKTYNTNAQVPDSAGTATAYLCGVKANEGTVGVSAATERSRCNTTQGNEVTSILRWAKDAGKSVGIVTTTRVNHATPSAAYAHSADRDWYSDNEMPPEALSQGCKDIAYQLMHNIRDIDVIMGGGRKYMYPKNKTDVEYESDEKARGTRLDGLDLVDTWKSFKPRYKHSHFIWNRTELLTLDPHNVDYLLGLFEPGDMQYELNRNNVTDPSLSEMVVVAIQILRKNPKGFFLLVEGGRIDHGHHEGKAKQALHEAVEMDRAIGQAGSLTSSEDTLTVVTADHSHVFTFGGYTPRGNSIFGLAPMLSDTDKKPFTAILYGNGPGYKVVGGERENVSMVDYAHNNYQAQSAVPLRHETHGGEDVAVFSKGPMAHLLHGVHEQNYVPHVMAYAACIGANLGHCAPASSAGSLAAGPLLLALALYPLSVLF
#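 Dosing: 20 µM single point. System: human TNAP. Amount: TNAP 1/800 final. Incubation: 30 min, room temperature. Read-out: TNAP activation factor scaled between EDTA and DMSO control wells. Signal: luminescence from CDP-star hydrolysis. Medium: 1 M DEA, pH 9.8, Mg2+, Zn2+. Control set: EDTA negative control, DMSO positive control.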
# TNAP inh hiacc – human TNAP enzyme inhibitors, primary screen, biochemical, luminescent, high phosphate acceptor level, uHTS; purified TNAP, CDP-star luminescence, 1 M DEA; AID 1135, 2008; inhibition, % at 20 µM; actives 0.03% (n = 200,000); Alkaline phosphatase, tissue-nonspecific isozyme (Homo sapiens), P05186;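 active means over 50% inhibition of tissue-nonspecific alkaline phosphatase at 20 µM in the single-dose screen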;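 further: plate controls were DMSO wells for no effect and EDTA-quenched wells as full inhibition for full effect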
# Lmaj promast – Leishmania major promastigote growth inhibition, primary screen; Leishmania major promastigotes, resazurin fluorescence viability; inhibition, % at 10 µM; actives 9% (n = 200,000); AID 1063, 2008; in the data active means inhibition above about 50%;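 further: promastigotes grown with compound for 44 hours at 28 °C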
# HCT116 bCat-KO – primary screen for growth suppressors in beta-catenin knockout HCT116 cells (colon tumor, human) | actives 1.5% (n = 140,000) | viability, % at 10 µM | AID 818, 2007 | HCT116 beta-catenin knockout viability, CellTiter-Glo, 60 h; hits give low values;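 active means viability at or under a set limit, the compound median less 4 SD, cut at about 6% in these data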;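 further: 0% = Hyamine 1622 control at 20 µM and 100% = untreated cell control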
# TNAP inh no acc – human TNAP enzyme inhibitors, primary screen, biochemical, luminescent, no phosphate acceptor, uHTS; actives 0.26% (n = 200,000); inhibition, % at 20 µM; Alkaline phosphatase, tissue-nonspecific isozyme (Homo sapiens), P05186; purified TNAP, CDP-star luminescence, 30 min; AID 1012, 2008;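 active means tissue-nonspecific alkaline phosphatase inhibition above about 50% at 20 µM in the single-dose screen, limit read from the data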;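 further: 0% = DMSO negative control and 100% = EDTA positive control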
# * hit, by the source's call; . = no result given. This is a sample that favours compounds with a hit; in the whole collection about 9.6% have one here.
SMILES,HCT116 PTEN-null,TNAP act hi DEA,TNAP inh hiacc,Lmaj promast,HCT116 bCat-KO,TNAP inh no acc
CC(=O)Oc1ccc2c(C)cc(=O)oc2c1C(=O)c1ccccc1,101,1,0,14,94,-12
c1ccc(CCn2c(C3CC3)nc3ccccc32)cc1,78,1,-1,63*,85,-20
O=C(O)CNC(=S)N(Cc1ccccc1)Cc1cccs1,.,1,5,-1,.,-8
COC(=O)c1c(CCl)noc1C(=O)NCC1CCCO1 (stereo unspecified),96,1,-3,100*,90,-8
O=C(COC(=O)c1cc(=O)[nH]c2ccccc12)NC(=O)NC1CCCCC1,93,1.1,-10,-6,96,-17
CC1CCCCN1C(=O)COc1ccc(F)cc1 (stereo unspecified),.,1,-4,-9,.,-5
Cc1cc(N2CCCCCC2)nc2ccccc12,71,1,-2,91*,80,-8
CCN(CC)c1ccc2cc(-c3nnc(-c4ccncc4)o3)c(=O)oc2c1,103,0.8,19,68*,100,16
Cc1ccc(CS(=O)(=O)Cc2ccc(C(=O)NCc3ccco3)o2)cc1,100,1,-4,-8,91,-3
CCNC(=S)N1CCc2cc(OC)c(OC)cc2C1COc1ccc(OC)cc1 (stereo unspecified),.,1,-3,68*,.,-18
N#Cc1cn(CC(=O)NCCc2c[nH]c3ccccc23)c2ccccc12,64,1,1,88*,84,2
O=C(CSc1nc(C2CC2)nc2ccccc12)Nc1ccccc1N1CCOCC1,.,1,-4,23,.,-5
CCOC(=O)c1sc(N2N=C(C)/C(=C\c3ccc(OCC(=O)OC)cc3)C2=O)nc1C,88,0.9,7,14,77,-12
CCn1c(SCC(N)=O)nc2cc(S(=O)(=O)N3CCOCC3)ccc21,.,1,2,-5,.,-8
CSc1cccc(CN2CCCC(CO)(Cc3cccc(Cl)c3)C2)c1 (stereo unspecified),.,1,-2,1,.,-4
CSc1ccccc1NC(=O)CN(C)C(C)C(=O)Nc1ccc(C#N)cc1 (stereo unspecified),.,1,2,56*,.,-6
COc1ccccc1N(C)S(=O)(=O)c1ccc(C(=O)Nc2ccc3nc(C)sc3c2)cc1,55,1,0,100*,63,5
CCCSc1ncc(Cl)c(C(=O)Nc2ccc(S(=O)(=O)N3CC(C)OC(C)C3)cc2)n1 (stereo unspecified),53,1,0,9,64,-9
S=c1[nH]nc(-c2cc(-c3ccsc3)n[nH]2)n1-c1cccc2ccccc12,.,1,-2,75*,.,-114
COc1ccc2oc(=O)c(/C(C)=N/NC(=O)c3ccncc3)cc2c1,98,0.9,12,-7,98,34
CCN1CCN(CCNC(=O)c2cn(C(C)c3ccccc3F)nn2)CC1 (stereo unspecified),102,1,-5,-3,96,-11
CCOC(=O)C1(Cc2cccc(OC)c2)CCN(Cc2cccnc2)CC1,.,1,-1,55*,.,-6
c1ccc(-c2nc(N3CCN(c4ccccc4)CC3)nc(-n3ccnc3)n2)cc1,68,1,-2,67*,74,-4
Cc1nc(NC(=O)c2ccccc2)sc1Cc1ccc2c(c1)OCO2,54,1,4,0,58,6
CCOc1ccc(Br)cc1S(=O)(=O)Nc1ccc(C(=O)Nc2ccccc2OC)cc1,86,1,4,-6,88,-6
SMILES,HCT116 PTEN-null,TNAP act hi DEA,TNAP inh hiacc,Lmaj promast,HCT116 bCat-KO,TNAP inh no acc
CCOc1ccccc1NC(=O)c1cccc(NC(=O)c2ccco2)c1,98,1.1,-10,100*,103,-6
CCOC(=O)c1nc(-c2ccc(OC)c(OC)c2)cnc1C#N,95,1,-3,-4,84,-4
Nc1nc(N)nc(-c2ccc(Cl)cc2)n1,101,1,-5,1,94,-12
CCCOc1ccc(/C=N/NC(=O)C2CCCN2S(=O)(=O)c2ccc(Cl)cc2)cc1 (stereo unspecified),89,1,1,59*,83,-4
O=Cc1ccccc1OCc1nnsc1Cl,.,1,-1,9,.,-8
Cc1nc2ccccc2c(=O)n1N(c1ccccc1)c1ccccc1,.,1,-4,34,.,-3
Cc1cccc(NC2=Nc3ccccc3N3C2=Nc2c(c(C)nn2-c2ccccc2)C3c2ccc(O)c(O)c2)c1 (stereo unspecified),1.1*,1,3,-7,2.3*,-1
N#CC1=C(N)OC2=C(CC/C2=C\c2ccccc2)C1c1ccccc1 (stereo unspecified),11,1,2,101*,14,14
Cc1cccc(OCCCC(=O)NCC(=O)Nc2cccc(C)c2C)c1,.,1,-2,-9,.,-4
CN(C)CC1CCCCC1C1(O)c2ccccc2CSc2sccc21 (stereo unspecified),54,1,0,100*,61,-3
O=C(Cn1c(CO)nc2ccccc21)NC1CCCCCC1,.,1.1,-5,-6,.,-8
CCCCOc1ccc(C(=O)Nc2ccc(SC(F)F)cc2)cc1OC,98,1.1,-8,71*,101,-8
O=C(CCNc1cccc(C(F)(F)F)c1)c1ccco1,67,1,2,85*,43,-4
O=C1c2cccc3cccc(c23)C(=O)N1CCN1CCN(C(=S)Nc2ccc(F)cc2)CC1,86,1,-4,59*,91,-5
COc1ccc(C(=O)NCC(=O)OCc2ccc(F)cc2)cc1,.,1,-1,-9,.,-12
Cc1[nH][nH]c(=O)c1C(c1ccc(-c2ccc(Cl)cc2Cl)o1)c1c(C)[nH][nH]c1=O,89,1,4,100*,93,-22
Cc1ccc(S(=O)(=O)NC2=C(N3CCN(Cc4ccccc4)CC3)C(=O)c3ccccc3C2=O)cc1,59,1,-1,97*,70,-2
CCOC(=O)c1c2ccc(OCC(=O)N/N=C/c3ccc(C)cc3)cc2n2ccccc12,1.6*,1,-3,-1,1.5*,-21
O=C(Nc1ccc(N2CCCCC2)cc1)c1ccccc1,96,1,0,1,86,11
